The results in this text go back to ChEMBL document CHEMBL3352054, “Discovery of new 7-substituted-4-imidazolylmethyl coumarins and 4'-substituted-2-imidazolyl acetophenones open analogues as potent and selective inhibitors of steroid-11β-hydroxylase” (Eur J Med Chem, 2015).

pIC50: −log10 of the molar value.

For one series, the target named is T1, Aromatase (Homo sapiens, UniProt P11511).
T1 sequence (P11511 whole entry): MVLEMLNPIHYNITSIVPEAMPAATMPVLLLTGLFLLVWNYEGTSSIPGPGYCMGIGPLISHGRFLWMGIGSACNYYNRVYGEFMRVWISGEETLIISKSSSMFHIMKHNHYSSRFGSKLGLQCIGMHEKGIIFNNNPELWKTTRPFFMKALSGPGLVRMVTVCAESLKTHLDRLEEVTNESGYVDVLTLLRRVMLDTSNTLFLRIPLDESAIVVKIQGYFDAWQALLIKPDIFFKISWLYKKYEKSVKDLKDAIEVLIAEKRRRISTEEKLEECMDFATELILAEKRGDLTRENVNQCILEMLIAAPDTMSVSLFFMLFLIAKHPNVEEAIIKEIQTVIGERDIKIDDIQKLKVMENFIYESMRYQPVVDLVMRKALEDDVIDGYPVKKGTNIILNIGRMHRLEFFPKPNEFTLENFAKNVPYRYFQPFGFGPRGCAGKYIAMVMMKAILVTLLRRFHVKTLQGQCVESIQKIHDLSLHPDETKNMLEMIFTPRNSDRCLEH

Series [1] concerns the target T2, CYP17 (steroid 17-alpha-hydroxylase/17,20 lyase) (Homo sapiens, UniProt P05093).
T2 sequence (P05093 whole entry): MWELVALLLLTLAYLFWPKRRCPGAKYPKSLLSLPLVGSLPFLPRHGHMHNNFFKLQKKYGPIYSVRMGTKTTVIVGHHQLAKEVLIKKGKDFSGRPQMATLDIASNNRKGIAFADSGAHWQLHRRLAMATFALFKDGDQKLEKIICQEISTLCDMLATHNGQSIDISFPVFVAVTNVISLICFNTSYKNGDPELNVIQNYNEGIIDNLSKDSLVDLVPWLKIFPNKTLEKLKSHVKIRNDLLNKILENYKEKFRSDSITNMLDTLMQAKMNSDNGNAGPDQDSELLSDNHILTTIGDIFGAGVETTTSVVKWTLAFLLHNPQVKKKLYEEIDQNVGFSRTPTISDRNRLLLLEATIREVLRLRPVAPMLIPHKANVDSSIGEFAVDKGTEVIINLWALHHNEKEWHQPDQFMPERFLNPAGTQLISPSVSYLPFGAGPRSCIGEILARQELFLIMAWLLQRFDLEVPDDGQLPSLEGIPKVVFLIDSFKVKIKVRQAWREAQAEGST
Nature of the series: Inhibition of human CYP17 expressed in Escherichia coli using [3H]-progesterone substrate pre-incubated for 5 mins at 2.5 uM in presence of rat P450 reductase by HPLC method. Particulars: probe [3H]-progesterone. In a few lines:
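E. coli coexpressing human CYP17 and rat P450 reductase. Phosphate buffer pH 7.4 (MgCl2, EDTA, DTT) with an NADPH-generating system. Progesterone plus [3H]-progesterone, 24.95 μM + 0.05 μM final; inhibitor in DMSO. Preincubation 5 min at 37 °C, then enzyme added, 30 min at 37 °C. Stopped with HCl, ethyl acetate extraction. Percent inhibition from conversion versus uninhibited control.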

Series [2] deals with T3, Cytochrome P450 11B1, mitochondrial (Homo sapiens, UniProt P15538).
T3 sequence (P15538 whole entry): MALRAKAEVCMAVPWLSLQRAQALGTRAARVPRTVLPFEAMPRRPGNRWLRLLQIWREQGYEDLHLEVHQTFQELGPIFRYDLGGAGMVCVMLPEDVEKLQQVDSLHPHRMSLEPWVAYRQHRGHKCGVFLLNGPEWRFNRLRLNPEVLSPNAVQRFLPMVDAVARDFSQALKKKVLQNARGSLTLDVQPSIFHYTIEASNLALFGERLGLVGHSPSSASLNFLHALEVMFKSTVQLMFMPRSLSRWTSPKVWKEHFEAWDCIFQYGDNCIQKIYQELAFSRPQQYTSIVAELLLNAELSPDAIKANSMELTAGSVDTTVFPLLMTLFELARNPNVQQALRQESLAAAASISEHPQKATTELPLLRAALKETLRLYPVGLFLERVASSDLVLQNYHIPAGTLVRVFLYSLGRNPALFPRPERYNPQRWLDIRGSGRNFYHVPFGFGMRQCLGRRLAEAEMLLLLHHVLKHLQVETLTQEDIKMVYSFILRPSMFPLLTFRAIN
Nature of the series: Inhibition of human CYP11B1 expressed in hamster V79MZh11B1 cells using [1,2-3H]-11-deoxycorticosterone substrate incubated for 25 mins by HPLC method. In kind it is cell-based.

The species entered for series [3] is Homo sapiens. Nature of the series: Selectivity index, ratio of IC50 for human CYP11B2 to IC50 for human CYP11B1.
For series [4], the species on record is Homo sapiens. Nature of the series: Selectivity index, ratio of IC50 for human placental microsomal CYP19 to IC50 for human CYP11B1.
Series [5] concerns the target T4, Cytochrome P450 11B2, mitochondrial (Homo sapiens, UniProt P19099).
T4 sequence (P19099 whole entry): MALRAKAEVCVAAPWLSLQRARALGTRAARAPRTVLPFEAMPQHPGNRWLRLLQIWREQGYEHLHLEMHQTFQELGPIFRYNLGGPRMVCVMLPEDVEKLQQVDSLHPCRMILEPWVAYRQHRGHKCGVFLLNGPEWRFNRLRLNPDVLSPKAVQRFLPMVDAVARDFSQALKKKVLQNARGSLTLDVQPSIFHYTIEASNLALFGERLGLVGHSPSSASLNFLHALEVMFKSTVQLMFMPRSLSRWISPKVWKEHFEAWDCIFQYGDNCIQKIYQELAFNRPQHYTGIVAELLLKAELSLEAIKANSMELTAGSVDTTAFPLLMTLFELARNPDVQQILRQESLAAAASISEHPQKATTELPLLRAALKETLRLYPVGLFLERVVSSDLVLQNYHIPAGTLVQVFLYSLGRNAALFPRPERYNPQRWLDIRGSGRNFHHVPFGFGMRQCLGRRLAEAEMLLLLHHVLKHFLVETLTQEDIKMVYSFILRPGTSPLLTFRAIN
Nature of the series: Inhibition of human CYP11B2 expressed in hamster V79MZh11B2 cells using [1,2-3H]-11-deoxycorticosterone substrate incubated for 45 mins by HPLC method.

`O=C(Cn1ccnc1)c1ccc(OCc2cccnc2)cc1`: the results for the pIC50 (against Aromatase; in series [2]; in series [5]) were 4.50, 6.29 and 5.85, respectively. In addition, the inhibition (in general, the share of the control response that was lost under treatment) at 2.5 µM in series [1] was 6%. Besides, the values for the Ratio IC50 in the series filed under Homo sapiens [3] and in the series filed under Homo sapiens [4] were 2.7 and 61, respectively.

Take `O=C(Cn1ccnc1)c1ccc(OCc2ccccc2)cc1`: the pIC50 (as a rule, −log10 of the IC50, conventionally taken in molar units) on Aromatase is 5.35; in series [2] it was 6.83; in series [5], 6.23. In addition, the inhibition at 2.5 µM in series [1] is 1%. The Ratio IC50 in the series listed under Homo sapiens [3] was determined as 3.9; in the series listed under Homo sapiens [4], 30.

`O=C(Cn1ccnc1)c1ccc(OCc2cccc(OC(F)(F)F)c2)cc1`: the pIC50 is 5.23 on Aromatase, 7.82 in series [2] and 6.30 in series [5]. Further, in series [1], the inhibition at 2.5 µM came out at 5%. Also, the Ratio IC50 in the series listed under Homo sapiens [3] worked out at 33; in the series listed under Homo sapiens [4], 390.
